Experimental data pooled from the literature.
Each line is one published result; the experiments were not run side by side.
ACHE: Acetylcholinesterase (ACHE, Homo sapiens, UniProt P22303)

SMILES | target | test | setting | quantity | value
CC(C)CC(=O)OC[C@H]1O[C@@](C#N)(c2ccc3c(N)ncnn23)[C@H](O)[C@@H]1O | ACHE | enzyme activity, inhibitor | 20 µM | inhibition | 3%
C1CO1.C=O.CC(C)(C)CC(C)(C)c1ccc(O)cc1 | Mitogen-activated protein kinase 3 (MAPK3, Homo sapiens, UniProt P27361) | enzyme activity, inhibitor, ADP detection | 10 µM | inhibition | 45.2%
COc1cc(/C=C/C(=O)O)ccc1OCc1cn(CC(=O)Nc2ccccc2[N+](=O)[O-])nn1 | ACHE | enzyme activity, inhibitor, Ellman | 40 µM | inhibition | 22.1%
CCCCC(=O)Nc1ccc(-c2ccc3ncn(CCC)c(=O)c3c2)cn1 | Serine/threonine-protein kinase PknB (pknB, Mycobacterium tuberculosis, UniProt P9WI81) | binding, competition with immobilised ligand | 0.5 µM | remaining binding | 100%
COc1cc(/C=C/C(=O)O)ccc1OCc1cn(CC(=O)Nc2ccccc2C)nn1 | ACHE | enzyme activity, inhibitor, Ellman | 40 µM | inhibition | 30.9%
CN1C(=O)/C(=N\Nc2ncc(-c3cc4ccccc4oc3=O)s2)c2cc(Cl)ccc21 | ACHE | enzyme activity, inhibitor, Ellman | 1 µM | inhibition | 90%
COc1cc(/C=C/C(=O)O)ccc1OCc1cn(CC(=O)Nc2ccc(C)cc2)nn1 | ACHE | enzyme activity, inhibitor, Ellman | 40 µM | inhibition | 46%
[2H]c1c([2H])c([C@]2([2H])CCCN2C(=O)C(C)(C)Oc2ccc3cn[nH]c3c2)c([2H])c([2H])c1C([2H])([2H])[2H] | Ephrin type-A receptor 2 (EPHA2, Homo sapiens, UniProt P29317) | binding, competition with immobilised ligand | 1 µM | remaining binding | 99%
CCc1ccc(N2C(=O)/C(=C3/C(=O)N(C)c4ccc(Cl)cc43)NC2=S)cc1 | ACHE | enzyme activity, inhibitor, Ellman | 5 µM | inhibition | 84%
